{"data": "Results of several laboratories", "target": "Serine/threonine-protein kinase Nek7 (NEK7, Homo sapiens, UniProt Q8TDX7)", "note": "Each line is one published result; the experiments were not run side by side."}
{"SMILES": "O=C(c1ccc(Nc2ncc(Cl)c(-c3cc4ccccc4s3)n2)cc1)N1CCC(N2CCCC2)CC1", "observed": "binding", "method": "competition with immobilised ligand", "tested at": "1 µM", "remaining binding [%]": 4.5}
{"SMILES": "c1cnn2ncc(-c3ccnc(N4CCC45COC5)n3)c2c1", "observed": "binding", "tested at": "1 µM", "remaining binding [%]": 86}
{"SMILES": "C=CC(=O)N1CCC(C(=O)NCC(=O)N2CCN(c3nc(-c4cnc(N)nc4C(F)F)nc(N4CCOCC4)n3)CC2)CC1", "observed": "binding", "method": "competition with immobilised ligand", "tested at": "1 µM", "remaining binding [%]": 100}
{"SMILES": "CC(=O)Nc1c(C(C)=O)c(=O)n(C)c2nc(-c3ccc(Cl)cc3Cl)c(-c3ccc(Cl)cc3)cc12", "observed": "cell-free assay", "method": "competition with immobilised ligand", "tested at": "1 µM", "remaining binding [%]": 100}
{"SMILES": "COc1ccnn2ncc(-c3ccnc(N(C)C)n3)c12", "observed": "binding", "tested at": "1 µM", "remaining binding [%]": 100}
{"SMILES": "O=C(NCCCN1CCOCC1)c1ccc(Nc2ncc(Cl)c(-c3ccc(Cl)s3)n2)cc1", "observed": "binding", "method": "competition with immobilised ligand", "tested at": "1 µM", "remaining binding [%]": 1.2}
{"SMILES": "CN(C)c1nccc(-c2cnn3ncccc23)n1", "observed": "binding", "tested at": "1 µM", "remaining binding [%]": 92}
{"SMILES": "CC(=O)C1=C(C)N(c2cccc(C(F)(F)F)c2)C(=O)N[C@@H]1c1ccc(C#N)nc1", "observed": "cell-free assay", "method": "competition with immobilised ligand", "tested at": "1 µM", "remaining binding [%]": 100}
{"SMILES": "COc1ncc2cc3ccccc3nc2c1C#N", "observed": "cell-free assay", "method": "competition with immobilised ligand", "tested at": "5 µM", "remaining binding [%]": 100}
{"SMILES": "CCC(=O)N[C@H]1CC[C@@H](C(=O)N(C)c2ccc(-c3nc4ccccc4o3)cc2)C1", "observed": "cell-free assay", "method": "competition with immobilised ligand", "tested at": "1 µM", "remaining binding [%]": 98}
{"SMILES": "c1cncc(-c2cccc(Nc3nccc(NC4CCCCC4)n3)c2)c1", "observed": "binding", "method": "competition with immobilised ligand", "tested at": "10 µM", "remaining binding [%]": 79}
{"SMILES": "O=C(Nc1cnc(Oc2ccc(F)cc2)nc1)N1CCc2ncccc2[C@@H]1c1ccc(F)cc1", "observed": "cell-free assay", "method": "competition with immobilised ligand", "tested at": "1 µM", "remaining binding [%]": 84}
{"SMILES": "Nc1ncc2c(n1)-c1c([nH]c3ccc(C#CC4CC4)cc13)CCCC2", "observed": "binding", "method": "competition with immobilised ligand", "tested at": "1 µM", "remaining binding [%]": 88}
{"SMILES": "N[C@@H]1CCN(c2nccc(-c3cnn4ncccc34)n2)C1", "observed": "binding", "tested at": "1 µM", "remaining binding [%]": 100}
{"SMILES": "O=C(NCCCN1CCOCC1)c1ccc(Nc2nccc(-c3cc4ccccc4s3)n2)cc1", "observed": "binding", "method": "competition with immobilised ligand", "tested at": "1 µM", "remaining binding [%]": 52}
{"SMILES": "COc1cnc(Nc2cccc(S(N)(=O)=O)c2)nc1N1CCN(c2ccccc2)CC1", "observed": "binding", "method": "competition with immobilised ligand", "tested at": "1 µM", "remaining binding [%]": 74}
{"SMILES": "COc1cccc(CNC(=O)c2nc3scc(COCc4ccc(C(=O)O)cc4)c3c(=O)[nH]2)c1", "observed": "cell-free assay", "method": "competition with immobilised ligand", "tested at": "1 µM", "remaining binding [%]": 100}
{"SMILES": "CC1CCCN1c1nccc(-c2cnn3ncccc23)n1 (stereo not drawn)", "observed": "binding", "tested at": "1 µM", "remaining binding [%]": 100}
{"SMILES": "O=C(Nc1c[nH]nc1C(=O)NC1CCNCC1)c1cc(F)cc(F)c1", "observed": "binding", "method": "competition with immobilised ligand", "tested at": "1 µM", "remaining binding [%]": 100}
{"SMILES": "CCN1CCN(Cc2ccc(C(=O)Nc3ccc(C)c(Oc4ccc5c(c4)CC(=O)N5)c3)cc2C(F)(F)F)CC1", "observed": "binding", "method": "competition with immobilised ligand", "tested at": "1 µM", "remaining binding [%]": 100}
{"SMILES": "F[C@@H]1CCN(c2nccc(-c3cnn4ncccc34)n2)C1", "observed": "binding", "tested at": "1 µM", "remaining binding [%]": 100}
{"SMILES": "O=C(Nc1cccnn1)N1CCC(=Cc2cccc(Oc3ccc(C(F)(F)F)cn3)c2)CC1", "observed": "cell-free assay", "method": "competition with immobilised ligand", "tested at": "1 µM", "remaining binding [%]": 100}
{"SMILES": "C[C@H]1CCN(c2nccc(-c3cnn4ncccc34)n2)C1", "observed": "binding", "tested at": "1 µM", "remaining binding [%]": 100}
{"SMILES": "O=C(N1CCS(=O)(=O)CC1)N1C[C@H](c2ccc(OC(F)(F)F)cc2)C[C@H](c2nc(C3CC3)no2)C1", "observed": "cell-free assay", "method": "competition with immobilised ligand", "tested at": "1 µM", "remaining binding [%]": 100}
